These results are taken from ChEMBL document CHEMBL3763097, “Synthesis and biological evaluation of 5,10-dihydro-11H-dibenzo[b,e][1,4]diazepin-11-one structural derivatives as anti-cancer and apoptosis inducing agents” (Eur J Med Chem, 2016).

Activity calls are given as the source filed them. No cut-off for these calls is given here.

Experiment [1] has as its system MDA-MB-231. Put plainly: Induction of apoptosis in human MDA-MB-231 cells assessed as early apoptotic cells at 1 uM after 24 hrs by Annexin V-FITC/PI dual staining based flow cytometry (reference value: 0.3%). The format is functional.
Experiment [2] relates to A549. As to the kind of experiment: Cell cycle arrest in human A549 cells assessed as accumulation at G2/M phase at 1 uM after 24 to 48 hrs by propidium iodide staining based flow cytometry (reference value: 22.3 to 31%). Format: functional. In a few lines: (§1)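 Cells were seeded at 1×10^6 per well and treated 24 h later with 0.5, 1 or 2 µM compound; DMSO-treated cells served as control. Methods give harvest at 48 h (floating plus trypsinised cells); the figure legend says 24 h. Cells were fixed in 70% ethanol for 30 min at 4 °C and stained with PI, Triton X-100 and RNase A for 15 min in the dark. 10000 events were counted by flow cytometry.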
On the technique in general: Flow cytometry measures light scatter and fluorescence of single cells or particles in a stream.

The subject of experiment [3] is MDA-MB-231. As to the kind of experiment: Disruption of mitochondrial membrane potential in human MDA-MB-231 cells after 48 hrs by Rhodamine-123 staining based spectrofluorometry. The format is functional, cell-based. In a few lines:
(§2)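 Cells were seeded at 5×10^5 cells/mL overnight and treated with 0.5, 1 and 2 µM compound; the methods say 24 h and the results text says 48 h. Trypsinised cells were washed and stained with rhodamine-123 (2 µM in PBS) for 30 min at room temperature in the dark, washed and read by spectrofluorometer. Data are mean ± SD of three independent experiments.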

Experiment [4] concerns A549. Put plainly: Cell cycle arrest in human A549 cells assessed as accumulation at G0/G1 phase at 1 uM after 24 to 48 hrs by propidium iodide staining based flow cytometry (reference value: 49.1%). Format: functional. In a few lines: as §1
Experiment [5] relates to MDA-MB-231. As to the kind of experiment: Cell cycle arrest in human MDA-MB-231 cells assessed as accumulation at G2/M phase after 24 to 48 hrs by propidium iodide staining based flow cytometry. Format: functional. In a few lines: as §1
The subject of experiment [6] is MDA-MB-231. As to the kind of experiment: Induction of apoptosis in human MDA-MB-231 cells assessed as necrotic cells at 0.5 uM after 24 hrs by Annexin V-FITC/PI dual staining based flow cytometry (reference value: 1.9%). The format is functional.
Experiment [7] has as its system MDA-MB-231. Put plainly: Induction of apoptosis in human MDA-MB-231 cells assessed as condensation of nuclei at 0.5 to 2 uM after 48 hrs by Hoechst […] staining based fluorescence microscopy. The format is functional, cell-based. In a few lines: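 Cells at 25×10^4 per well were allowed to adhere 24 h, then treated with 0.5, 1 and 2 µM compound for 48 h at 37 °C. After a PBS wash they were stained with Hoechst […] (5 µg/mL) for 30 min at room temperature and washed twice. Nuclear morphology was viewed by fluorescence microscopy (ex 350/em 460 nm).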

For experiment [8], the system named is A549. Put plainly: Disruption of mitochondrial membrane potential in human A549 cells after 48 hrs by Rhodamine-123 staining based spectrofluorometry. Format: functional, cell-based. In a few lines: as §2
Experiment [9] concerns MDA-MB-231. Put plainly: Cell cycle arrest in human MDA-MB-231 cells assessed as accumulation at G2/M phase at 2 uM after 24 to 48 hrs by propidium iodide staining based flow cytometry (reference value: 20.2%). The format is functional. In a few lines:
as §1

Experiment [10] deals with A549. As to the kind of experiment: Induction of apoptosis in human A549 cells assessed as necrotic cells at 1 uM after 24 hrs by Annexin V-FITC/PI dual staining based flow cytometry (reference value: 5.2%). The format is functional.

`O=C1c2ccccc2Nc2ccccc2N1Cc1cn(Cc2ccccc2)nn1`: the Activity in the experiment on MDA-MB-231 [1] is 14.2%; in the experiment with A549 [2], 43.6%; with MDA-MB-231 [3], “Dose-dependent effect”; with A549 [4], 39.8%; in the experiment on MDA-MB-231 [5] it was “Dose-dependent effect”; with MDA-MB-231 [6], 2.5%. Further, the results for the Activity result with A549 [8], in the experiment with MDA-MB-231 [9] and in the experiment on A549 [10] were “Dose-dependent effect”, 63.4% and 1.9%, respectively. Further, the outcome in the experiment with MDA-MB-231 [7] was Active.
